mABHD4 FP = ABHD4 inhibitors, primary screen, biochemical, fluorescence polarization, mouse | (Lyso)-N-acylphosphatidylethanolamine lipase (Mus musculus), Q8VD66 | purified mABHD4, FP-Rh probe fluorescence polarization | inhibition, % at 8.92 µM | 370,000 compounds, 0.54% hits;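 active = inhibition exceeding the mean over every tested compound plus 3 SD, cut at about 30% in these data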;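 also: 0% = plate median of compound wells and 100% = S159A mutant with DMSO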
Target sequence (Q8VD66 whole entry, looked up): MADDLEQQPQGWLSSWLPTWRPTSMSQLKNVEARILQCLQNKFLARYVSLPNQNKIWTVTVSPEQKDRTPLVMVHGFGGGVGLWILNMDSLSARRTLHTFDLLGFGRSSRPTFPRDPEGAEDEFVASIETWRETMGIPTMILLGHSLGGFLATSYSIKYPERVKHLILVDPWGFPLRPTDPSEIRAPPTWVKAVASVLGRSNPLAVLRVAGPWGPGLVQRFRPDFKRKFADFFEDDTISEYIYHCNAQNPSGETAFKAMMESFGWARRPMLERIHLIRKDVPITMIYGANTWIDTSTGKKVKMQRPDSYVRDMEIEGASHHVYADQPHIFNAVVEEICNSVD
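Test system: mABHD4 protein; Read-out basis: % inhibition; Incubation: 45 min + 60 min at 25 °C; Repeats: single replicate; Technique: fluorescence polarization with parallel and perpendicular emission, 525/598 nm; Compound: 8.92 µM, single dose; Benchmarks: full inhibition S159A mutant plus DMSO, zero as sample-well median.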
TCR CD3 inh = inhibitors of human TCR-CD3 interaction, primary screen, biochemical, fluorescence, TAMRA-labeled TCR probe; inhibition, % at 9.4 µM; 360,000 compounds, 0.37% hits; in the data active = inhibition above about 19%;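 also: recombinant mutant TCR 2C K166C tagged with TAMRA read by polarization; 0% = receptor in buffer alone and 100% = receptor with positive control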
rCAG RNA binder = binders of r(CAG) RNA repeats, primary screen, biochemical, fluorescence | r(CAG) RNA repeat, TO-PRO-1 dye displacement fluorescence | inhibition, % at 3 µM | 370,000 compounds, 1.3% hits;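 active = inhibition above the plate cutoff, the mean of all test compounds on that plate plus 3 SD, cut at about 35% in these data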;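 also: 0% = DMSO alone and 100% = 100 µM mitoxantrone as full dye displacement; higher means more dye released from RNA so lower well fluorescence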
SIAE inh = human SIAE inhibitors, primary screen, biochemical, fluorescence polarization, FP-Rh probe, 1536-well HTS; SIAE FP-Rh probe binding; inhibition, % at 9.66 µM; 370,000 compounds, 0.69% hits; AID 1053197, 2014;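 active = inhibition above a cutoff: mean of compounds within the control limits plus 3 SD of those, cut at about 17% in these data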;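 also: 0% = plate median of compound wells and 100% = probe without SIAE protein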
HTRA1 inh = HTRA1 serine protease inhibitors, primary screen, biochemical, fluorescence polarization, HTS; Q92743; recombinant HTRA1, FP-rhodamine activity-based probe; inhibition, % at 5.96 µM; 340,000 compounds, 0.5% hits; AID 504803, 2011; in the data active = inhibition above about 36%;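 also: 0% = enzyme with DMSO and 100% = wells lacking enzyme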
The depositor's hits bear a star; . = not tested or not shown. Only some compounds are listed: those with a hit (about 2.5% of all), similar ones and a draw of the others.

SMILES	mABHD4 FP	TCR CD3 inh	rCAG RNA binder	SIAE inh	HTRA1 inh
Cc1cc(CNC(=O)c2cccc3c2C(=O)c2ccc(-c4ccc(F)cc4OCc4ccccc4)cc2S3(=O)=O)c(C(F)(F)F)o1	-9	-8	43*	-27	-20
CCC(C(=O)N/N=C/c1cccnc1)c1ccccc1 (stereo unspecified)	-4	9	-2	-4	1
CSc1nsc(/C=C/Nc2ccc(C(=O)O)cc2)c1C#N	-4	2	46*	-19	-17
COc1ccccc1NC(=O)CSc1nc(O)cc(=O)n1-c1ccccc1OC	-22	2	40*	-7	-14
Cc1ccnc(N2CCC(C(=O)NCc3ccc(F)cc3)CC2)n1	-2	6	0	-2	-4
COc1cc(/C=N/NS(=O)(=O)c2ccc(C)cc2)ccc1OCc1cccc(C(=O)O)c1	-7	8	24	0	-1
COC(=O)/C=C/c1c(C)[nH]c(=O)[nH]c1=O	0	-7	0	-3	3
Cc1cc2cc(CCNS(C)(=O)=O)c(=O)[nH]c2cc1C	4	5	-2	0	5
COc1ccc(Oc2coc3cc(OC(=O)c4cccs4)ccc3c2=O)cc1	-8	2	1	-12	51*
Clc1ccc(-c2cn(-c3ccc(Cl)cc3)c3[n+]2CCCCC3)cc1	-4	3	3	7	-1
CCOC(=O)C1=C(COC(=O)c2ccc(Br)o2)NC(=O)NC1C (stereo unspecified)	-1	4	-4	-3	5
Cc1ccccc1/C=N/n1c(-c2cc(-c3ccccc3)n[nH]2)n[nH]c1=S	3	-2	31	1	-8
O=C(/C=C/c1ccccc1)NC(NC(=S)Nc1ccc(Cl)cc1)C(Cl)(Cl)Cl (stereo unspecified)	-51	26*	14	-47	-40
Cc1cccc(OCCCC(=O)Nc2ccc(S(=O)(=O)Nc3ncccn3)cc2)c1C	-10	-9	25	0	-12
Cc1noc(NS(=O)(=O)c2ccc(NC(=O)/C=C/c3ccc(C(C)C)cc3)cc2)c1C	-10	-4	85*	1	-24
Cc1ccc(S(=O)(=O)N(C)c2ccc(OCC(=O)Nc3nc4c(ccc5ccccc54)s3)cc2)cc1	-2	-9	14	-15	-28
CCCCCCCCCCCC1=C(O)C(=O)C=C(O)C1=O	.	.	.	.	43*
CN(C)c1oc(COc2ccccc2F)nc1C#N	8	-6	3	-2	4
Clc1ccc(C2=C3CCCCn4c(-c5ccccc5)c[n+](c43)C2)cc1	23	-3	5	7	19
N#C/C(=C\c1ccc(O)c(O)c1)S(=O)(=O)c1ccccc1	21	10	12	20*	31
Cc1ccc(S(=O)(=O)NN2C(=O)/C(=C/c3cccnc3)SC2=S)cc1	6	-3	24	6	-4
Cc1cccc(NC(=O)CC2SC(=O)N(c3ccccc3)C2=O)c1 (stereo unspecified)	-3	-11	29	10	-8
Cc1c(Nc2nc(C(F)(F)F)nc3ccccc23)c(=O)n(-c2ccccc2)n1C	4	8	-8	14	0
COc1ccc2nc(NC(=O)Cc3ccc(OC)c(S(=O)(=O)N4CCOCC4)c3)sc2c1	-14	-2	10	-8	-8
CCOC(=O)Oc1ccc2c(=O)c(Oc3cccc(C)c3)coc2c1	2	2	-3	-3	51*
SMILES	mABHD4 FP	TCR CD3 inh	rCAG RNA binder	SIAE inh	HTRA1 inh
Nc1ccc2cccc(O)c2c1	48*	-7	15	5	28
COc1ccc(NS(=O)(=O)c2cccc(C(=O)N/N=C/c3cn(-c4ccccc4)nc3-c3ccccc3)c2)cc1	-1	0	4	-12	-5
Cc1ccc2cccc(NC3OC(=O)c4ccccc43)c2n1 (stereo unspecified)	7	10	1	19*	14
CCC(COC(=O)c1ccccc1)Oc1cc(NCc2ccccc2)c2ncn(C(C)C)c2c1 (stereo unspecified)	31*	2	0	7	20
COc1ccc(CNC(=O)C2Cc3ccccc3CN2C(=O)c2ccco2)cc1 (stereo unspecified)	3	-2	-1	-1	-3
O=C(O)c1cc(O)c2c(c1)C(=O)c1cccc(O)c1C2=O	98*	11	13	12	31
CC(C)(C=O)C1=CC(=O)c2ccccc2C1=O	37*	3	18	12	14
CC(C)(C)NC(=O)C(c1ccc(-c2ccccc2)cc1)n1c(=O)c(-c2ccco2)nc2ccccc21 (stereo unspecified)	-1	5	37*	-13	.
Cc1ccc(NC(=O)c2cc(NC(=O)C3CC=CCC3C(=O)O)ccc2N2CCOCC2)cc1Cl (stereo unspecified)	9	0	35*	1	-2
O=C(O)c1ccc(CSc2nnc(-c3ccncc3)n2-c2ccc(Br)cc2)cc1	-4	-7	5	0	1
Cn1c(=O)c2c(nc(SCC(=O)Nc3ccccc3)n2C)n(C)c1=O	-3	-3	0	12	-3
COC(=O)N/N=C/c1ccc(-c2ccc(Cl)cc2Cl)o1	2	-8	8	-13	-17
O=S(=O)(Nc1nnc(-c2ccccc2)s1)c1ccc(Cl)cc1	-25	0	74*	-9	-21
CCOc1ccc(N2C(=O)C3Sc4[nH]c(=O)sc4C(/C=C/c4ccccc4)C3C2=O)cc1 (stereo unspecified)	5	-6	57*	9	-3
CCOc1ccccc1C(O)C1=CC(=O)c2ccccc2C1=O (stereo unspecified)	43*	13	38*	15	17
COc1cc(OC)c(NC(=O)CN(C)S(=O)(=O)c2ccc3[nH]c(=O)oc3c2)cc1Cl	8	20*	33	-2	9
Nc1ccc(S(=O)(=O)c2cc(O)c3ccccc3c2O)cc1	48*	6	57*	1	19
COc1ccc(S(=O)(=O)NCCOc2cccc3cccnc23)cc1OC	8	-4	-2	5	-1
Cc1ccc(/C=C2/SC(=S)N(C3CCCCC3)C2=O)o1	18	-6	55*	9	25
O=C(CCCCn1c(=O)[nH]c2ccsc2c1=O)NCc1cccnc1	-4	-7	-2	20*	3
COc1ccc(C(=O)Nc2ccccc2C(=O)O)cc1NC(=O)C(c1ccccc1)c1ccccc1	-58	3	82*	-46	-48
CC(OC(=O)Cc1ccccc1[N+](=O)[O-])C(=O)NC(=O)NC1CCCCC1 (stereo unspecified)	-2	3	-8	0	58*
O=C(CN1C(=O)N/C(=C\c2ccccc2OCc2ccc(C(=O)O)cc2)C1=O)Nc1ccccc1F	-33	-6	47*	-16	-37
COc1cc(NS(=O)(=O)c2cc(C(=O)N3CCN(C(C)=O)CC3)ccc2OC)cc(OC)c1	0	-1	3	0	3
CN(C)CCNC(=O)c1ccc(-c2nn(C)c(=O)c3ccccc23)cc1	1	-10	-2	-1	-5
Cc1nn(CC(=O)N2CCN(C(=O)c3ccco3)CC2)c(C)c1[N+](=O)[O-]	-4	4	3	-4	3
